Where two headings read alike, the source gives them in different places. Values belong to the molecule of their own block, whether it stands above or below them.
B1: GST-REV1(826–1251) (domain or fragment, human, UniProt Q9UBZ9 826-1251, looked up)
chain: PTNLNPSTCPSRPSVQSSHFPSGSYSVRDVFQVQKAKKSTEEEHKEVFRAAVDLEISSASRTCTFLPPFPAHLPTSPDTNKAESSGKWNGLHTPVSVQSRLNLSIEVPSPSQLDQSVLEALPPDLREQVEQVCAVQQAESHGDKKKEPVNGCNTGILPQPVGTVLLQIPEPQESNSDAGINLIALPAFSQVDPEVFAALPAELQRELKAAYDQRQRQGENSTHQQSASASVPKNPLLHLKAAVKEKKRNKKKKTIGSPKRIQSPLNNKLLNSPAKTLPGACGSPQKLIDGFLKHEGPPAEKPLEELSASTSGVPGLSSLQSDPAGCVRPPAPNLAGAVEFNDVKTLLREWITTISDPMEEDILQVVKYCTDLIEEKDLEKLDLVIKYMKRLMQQSVESVWNMAFDFILDNVQVVLQQTYGSTLKVT

What was measured:
His-REV1(1130–1251) [1] = molecular target: T1, His-REV1(1130–1251) (Homo sapiens, UniProt Q9UBZ9); assay: Surface plasmon resonance, His-REV1; type: binding; conditions: SPR, BIACORE 2000, CM5 chip; His-REV1(1130–1251) 1.1 µM in Fig. 2A
T1 sequence (Q9UBZ9 1130-1251): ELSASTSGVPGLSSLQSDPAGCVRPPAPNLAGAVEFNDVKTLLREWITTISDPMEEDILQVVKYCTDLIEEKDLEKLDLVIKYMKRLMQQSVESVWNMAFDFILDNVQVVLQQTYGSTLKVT
Outline: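 SPR on BIACORE 2000. Synthetic peptides carrying an added N-terminal Cys were thiol-coupled to CM5 dextran. His-REV1(1130–1251) was cut from a GST-His fusion with Factor Xa, purified on Ni-NTA, then cleared of uncleaved fusion on glutathione resin. Varying concentrations were injected in 10 mM HEPES pH 7.5, 150 mM NaCl, 3 mM EDTA, 0.005% P20 at 20 µl/min, 25°C; contact 60 s, dissociation 120 s. Control-cell signal was subtracted. Kd came from equilibrium analysis of mean signals.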

REV1(1130–1218) = assay: Surface plasmon resonance, REV1; type: binding, human; conditions: SPR; REV1 derivative lacking a portion essential for the interaction with Polκ; data not shown
PCNA [2] = molecular target: PCNA (Homo sapiens, UniProt P12004); assay: Surface plasmon resonance, PCNA binding to immobilized peptides; conditions: SPR; data not shown
Chain of PCNA (Homo sapiens, UniProt P12004) (P12004 whole entry, species assumed): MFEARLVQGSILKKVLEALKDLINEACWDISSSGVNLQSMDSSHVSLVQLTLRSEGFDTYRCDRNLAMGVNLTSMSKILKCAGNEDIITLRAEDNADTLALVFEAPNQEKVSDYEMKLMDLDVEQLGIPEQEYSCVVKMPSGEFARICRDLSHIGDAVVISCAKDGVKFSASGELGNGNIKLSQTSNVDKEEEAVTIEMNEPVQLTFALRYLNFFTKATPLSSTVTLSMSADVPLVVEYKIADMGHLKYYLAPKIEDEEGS
Outline: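 PCNA binding by SPR against synthetic peptides that carry an added N-terminal Cys, coupled through the sulfhydryl to CM5 carboxylated dextran sensor chips by thiol activation chemistry. The peptide–protein signal minus the control-cell signal was analysed and scored + or −.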

His-REV1(1130–1251) [3] = molecular target: T2, His-REV1(1130–1251) (human, UniProt Q9UBZ9 1130-1251); assay: SPR
T2 sequence (looked up): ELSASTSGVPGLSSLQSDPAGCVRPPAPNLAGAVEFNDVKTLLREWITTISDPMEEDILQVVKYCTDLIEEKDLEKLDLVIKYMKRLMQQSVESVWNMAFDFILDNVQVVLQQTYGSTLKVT

His-Polκ(1–615) = molecular target: T3, His-Polκ(1–615) (human, UniProt Q9UBT6 1-615); assay: pull-down
T3 sequence (looked up): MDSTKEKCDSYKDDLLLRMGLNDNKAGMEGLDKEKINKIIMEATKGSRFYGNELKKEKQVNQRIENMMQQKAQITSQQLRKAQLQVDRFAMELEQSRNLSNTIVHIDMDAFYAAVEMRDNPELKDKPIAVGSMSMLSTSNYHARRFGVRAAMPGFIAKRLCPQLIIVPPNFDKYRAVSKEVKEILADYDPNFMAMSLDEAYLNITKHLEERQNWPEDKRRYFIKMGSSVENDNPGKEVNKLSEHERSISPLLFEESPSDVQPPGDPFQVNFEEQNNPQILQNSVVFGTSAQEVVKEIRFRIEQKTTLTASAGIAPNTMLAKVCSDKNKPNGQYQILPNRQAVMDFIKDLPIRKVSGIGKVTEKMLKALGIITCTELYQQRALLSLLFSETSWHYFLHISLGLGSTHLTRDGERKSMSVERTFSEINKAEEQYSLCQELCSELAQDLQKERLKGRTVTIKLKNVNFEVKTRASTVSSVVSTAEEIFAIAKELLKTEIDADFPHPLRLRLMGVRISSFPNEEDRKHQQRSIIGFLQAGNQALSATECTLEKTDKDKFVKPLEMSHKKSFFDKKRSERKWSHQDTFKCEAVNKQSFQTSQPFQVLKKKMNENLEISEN

GST-REV1(826–1251) = molecular target: B1; assay: pull-down
PCNA [4] = molecular target: T4, PCNA (UniProt P12004 1-261); assay: SPR
T4 sequence (P12004 whole entry): as the sequence (P12004 whole entry, species assumed) above

PCNA [5] = molecular target: T4, PCNA; assay: SPR; remark: listed apart in the source

Molecule: CEMSHKKSAADKKRSER [κ560-575AA]
Binding of His-REV1(1130–1251) / REV1-CTD to immobilized peptide (in words) (His-REV1(1130–1251) [1]): but not to κ560-575AA | Interaction of REV1(1130–1218) with immobilized peptide (in words) (REV1(1130–1218)): failed to interact

Molecule: CKRPRPEGMQTLESAAKPLTH [η694-713AA]
PCNA binding to immobilized peptide (in words) (PCNA [2]): failed to bind

Molecule: CQSTGTEPFFKQKSLLL [η524-539FF]
Kd (His-REV1(1130–1251) [3]): 13 µM

Molecule: B1
binding result (His-Polκ(1–615)): binds

Molecule: CKKSFFDKKRSER [κ564-575FF]
binding result (GST-REV1(826–1251)): binds

Molecule: CSHKKSFFDKKRSER [κ562-575FF]
binding result (GST-REV1(826–1251)): binds

Other lines, results leading:

Binding of His-REV1(1130–1251) / REV1-CTD to immobilized peptide (in words) (His-REV1(1130–1251) [1]): failure of κ558-571FF to bind REV1-CTD
Molecule: CPLEMSHKKSFFDKK [κ558-571FF]

Kd (His-REV1(1130–1251) [3]): 69 µM
Molecule: CASRGVLSFFSKKQMQD [ι539-554FF]

Kd (His-REV1(1130–1251) [3]): 7.6 µM
Molecule: CEMSHKKSFFDKKRSER [κ560-575FF]

Kd (PCNA [4]): ~400 nM | Kd (PCNA [5]): ~300 nM
Molecule: CKRPRPEGMQTLESFFKPLTH [η694-713FF]

From PMC3103050 (Genes to cells : devoted to molecular & cellular mechanisms, 2009)
